Calls of active or inactive are those of the source.
What was measured:
[1] = system: Rattus norvegicus; assay: Antagonist activity at 5HT3 receptor in urethane-anesthetized Sprague-Dawley rat assessed as half-blockade of 1-phenylbiguanide-induced bradycardia at 30 ug/kg, iv administered 5 mins before 1-phenylbiguanide challenge measured after 5 to 30 mins post-treatment by von Bezold-Jarisch reflex test; assay type: functional, organism-based
[2] = system: Rattus norvegicus; assay: Antagonist activity at 5HT3 receptor in urethane-anesthetized Sprague-Dawley rat assessed as reduction in 1-phenylbiguanide-induced bradycardia at 100 ug/kg, iv administered 5 mins before 1-phenylbiguanide challenge measured after 5 to 30 mins post-treatment by von Bezold-Jarisch reflex test; assay type: functional, organism-based
[3] = molecular target: T1, 5-hydroxytryptamine receptor 3A (Cavia porcellus) (UniProt O70212); assay: Agonist activity at 5HT3 receptor in spontaneously beating guinea pig right atrium assessed as positive chronotropic potency; assay type: functional, tissue-based; conditions: Cardiac atrium
T1 sequence (whole entry): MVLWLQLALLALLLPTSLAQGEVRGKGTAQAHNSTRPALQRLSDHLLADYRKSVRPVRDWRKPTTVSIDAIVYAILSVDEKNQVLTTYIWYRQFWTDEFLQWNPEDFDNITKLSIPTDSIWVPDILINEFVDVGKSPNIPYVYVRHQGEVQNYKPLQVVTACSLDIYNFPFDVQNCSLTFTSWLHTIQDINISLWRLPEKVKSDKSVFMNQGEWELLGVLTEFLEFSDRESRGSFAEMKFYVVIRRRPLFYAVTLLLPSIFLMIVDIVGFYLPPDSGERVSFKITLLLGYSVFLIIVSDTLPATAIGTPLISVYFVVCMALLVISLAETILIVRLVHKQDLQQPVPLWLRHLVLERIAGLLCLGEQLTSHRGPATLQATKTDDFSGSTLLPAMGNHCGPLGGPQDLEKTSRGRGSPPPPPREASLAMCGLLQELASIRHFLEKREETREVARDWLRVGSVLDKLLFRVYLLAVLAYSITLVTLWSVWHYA
In short: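 Isolated guinea pig atria in PSS (Tyrode) with ketanserin 1 µM, 95% O2-5% CO2, pH 7.4, 35 °C. Right atrium beating spontaneously (rate); left atrium paced 1 Hz, 0.6-0.8 ms pulses near 50% threshold (force). Isometric recording after 45-60 min stabilization.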

Row | Structure (SMILES) | Activity [1] | Activity [2] | pD2 [3]
1 | N/C(CN1CCN(c2nc3cc(F)ccc3n3cccc23)CC1)=N\O | Active |  | 
2 | N[C@@H](CN1CCN(c2nc3cc(F)ccc3n3cccc23)CC1)C(=O)O |  | Active | 5.98

From ChEMBL document CHEMBL1136924 (J Med Chem, 2009)
